Consider 14 compounds from publication PMC12679438 (RSC Advances, 2025).

Molecules are shown by their SMILES. Read-outs that look alike come from different tables or passages of the source. Where only a bound is given, the exact number is not on record here.

One experiment deals with RAMOS. In words: MTS cytotoxicity assay, 72 h, RAMOS. Format: cell-based, human. The conditions noted are these: Homo sapiens, Ramos, read-out: IC50 RAMOS. A digest of the protocol:
(§1)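 Human lines were kept at 37 °C, 5% CO2 in recommended medium plus 10% FCS, penicillin–streptomycin, 2 mM glutamine, 1 mM bicarbonate, 1 mM pyruvate and 20 mM HEPES, and were mycoplasma-tested biweekly. Cells were exposed to test compound for 72 h on a robotic screening platform, then read by MTS. DMSO-treated cells were the negative control. IC50 came from dose–response curves, mean of ≥6 replicates.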
In general terms: Tetrazolium assays rely on reduction of a dye to a coloured formazan, in cell work by metabolically active cells.

Another experiment concerns CCRF-CEM. Description: MTS cytotoxicity assay, 72 h, CCRF-CEM. In kind it is cell-based, human. The conditions noted are these: Homo sapiens, CCRF-CEM, read-out: IC50 CCRF-CEM. The essentials:
as §1

The subject of another experiment is MRC-5. In words: MTS cytotoxicity assay, 72 h, MRC-5 fibroblasts. Format: cell-based, human. The conditions noted are these: Homo sapiens, MRC5, 72 h, read-out: IC50 MRC-5. A digest of the protocol:
as §1

A further experiment deals with HCT116-p53. In words: MTS cytotoxicity assay, 72 h, HCT116-p53. Format: cell-based, human. The conditions noted are these: Homo sapiens, read-out: IC50 HCT116-p53. A digest of the protocol: as §1
In the next experiment the test system is HCT116. Description: MTS cytotoxicity assay, 72 h, HCT116. Format: cell-based, human. The conditions noted are these: Homo sapiens, HCT-116, 72 h, read-out: IC50 HCT116. A digest of the protocol:
as §1

A further experiment has as its system U2OS. Description: MTS cytotoxicity assay, 72 h, U2OS. Format: cell-based, human. Particulars: Homo sapiens, U2OS, read-out: IC50 U2OS. A digest of the protocol: as §1
In another experiment the test system is Jurkat. In words: MTS cytotoxicity assay, 72 h, Jurkat. In kind it is cell-based, human. Particulars: Homo sapiens, Jurkat, read-out: IC50 Jurkat. The essentials:
as §1

A further experiment concerns BJ. Description: MTS cytotoxicity assay, 72 h, BJ fibroblasts. In kind it is cell-based, human. Particulars: Homo sapiens, BJ, read-out: IC50 BJ. A digest of the protocol: as §1
The subject of another experiment is K562. Description: MTS cytotoxicity assay, 72 h, K562. The conditions noted are these: Homo sapiens, K562, 72 h, read-out: IC50 K562. In kind it is cell-based, human. A digest of the protocol: as §1
The test system of a further experiment is A549. Description: MTS cytotoxicity assay, 72 h, A549. In kind it is cell-based, human. The conditions noted are these: Homo sapiens, A549, 72 h, read-out: IC50 A549. A digest of the protocol:
as §1

In experiment [1] the test system is panel of human cell lines. Description: MTS cytotoxicity assay, statements over groups of cell lines of the panel. In kind it is cell-based. Particulars: Homo sapiens. The essentials: as §1
Setting [2] is: 72 h, read-out: IC50 across all tested cell lines.
Setting [3] is: read-out: IC50 across multiple cancer lines.

The IC50 is the midpoint of a concentration-inhibition curve.

`O=C(Nc1ccccc1)C1CN(c2cc(-c3ccncc3)n[nH]c2=O)C1` [Compound 7, 1-(3-oxo-6-(pyridin-4-yl)-2,3-dihydropyridazin-4-yl)-N-phenylazetidine-3-carboxamide]: the concentration for half-maximal inhibition (IC50) in the experiment on RAMOS, with CCRF-CEM, with MRC-5, with HCT116-p53, with HCT116 and in the experiment on U2OS was above 50 µM in each case. For the same compound, the IC50 (in the experiment on Jurkat; in the experiment on BJ; with K562; in the experiment on A549; in experiment [1] (setting [2])) was above 50 µM in each case.

`O=C(Nc1ccccc1)C1CN(c2cc(-c3ccccc3)n[nH]c2=O)C1` [Compound 8, 1-(3-oxo-6-phenyl-2,3-dihydropyridazin-4-yl)-N-phenylazetidine-3-carboxamide]: the half-maximal inhibitory concentration (IC50) with RAMOS, in the experiment with CCRF-CEM, in the experiment with MRC-5, in the experiment on HCT116-p53, in the experiment with HCT116 and in the experiment with U2OS was above 50 µM each time. Also, the 50% inhibitory concentration (IC50) (with Jurkat; in the experiment with BJ; in the experiment on K562; with A549; in experiment [1] (setting [2])) was above 50 µM in each case.

`COc1ccc(-c2cc(N3CC(C(=O)Nc4ccccc4)C3)c(=O)[nH]n2)cc1` [Compound 10, 1-(6-(4-methoxyphenyl)-3-oxo-2,3-dihydropyridazin-4-yl)-N-phenylazetidine-3-carboxamide]: the half-maximal inhibitory concentration (IC50) with RAMOS is 11 µM; with CCRF-CEM, 20.8 µM; with MRC-5 it was above 50 µM; in the experiment on HCT116-p53, above 50 µM; in the experiment with HCT116, above 50 µM; in the experiment on U2OS it was above 50 µM. For the same compound, the IC50 in the experiment on Jurkat is 40.3 µM; with BJ, above 50 µM; in the experiment with K562, above 50 µM; with A549 it was above 50 µM.

Turning to `O=C(Nc1ccccc1)C1CN(c2cc(-c3ccc(Cl)cc3)n[nH]c2=O)C1` [Compound 11, 1-(6-(4-chlorophenyl)-3-oxo-2,3-dihydropyridazin-4-yl)-N-phenylazetidine-3-carboxamide], the 50% inhibitory concentration (IC50) in the experiment with RAMOS worked out at 10.4 µM; in the experiment with CCRF-CEM, 23 µM; in the experiment with MRC-5 it was 26 µM; with HCT116-p53, 37.9 µM; with HCT116, 38.9 µM; in the experiment with U2OS it was 26.9 µM. Further, the 50% inhibitory concentration (IC50) with Jurkat is 33.2 µM; in the experiment with BJ it was 34 µM; in the experiment with K562, above 50 µM; with A549, 32 µM; in experiment [1] (setting [3]), 18 to 37 µM.

Regarding `O=C(Nc1ccccc1)C1CN(c2cc(-c3ccc(F)cc3F)n[nH]c2=O)C1` [Compound 12, 1-(6-(2,4-difluorophenyl)-3-oxo-2,3-dihydropyridazin-4-yl)-N-phenylazetidine-3-carboxamide], the IC50 is 16.8 µM with RAMOS; 18 µM in the experiment with CCRF-CEM; 16.6 µM in the experiment on MRC-5; 32.8 µM in the experiment on HCT116-p53; 37.1 µM in the experiment on HCT116; 16.2 µM with U2OS. The IC50 is 33.9 µM with Jurkat; 28.9 µM in the experiment on BJ; 31.8 µM in the experiment on K562; 36.3 µM in the experiment with A549; 18 to 37 µM in experiment [1] (setting [3]).

In the case of `O=C(NCc1ccco1)C1CN(c2cc(-c3ccncc3)n[nH]c2=O)C1` [Compound 17, N-(furan-2-ylmethyl)-1-(3-oxo-6-(pyridin-4-yl)-2,3-dihydropyridazin-4-yl)azetidine-3-carboxamide], the IC50 in the experiment with RAMOS, in the experiment on CCRF-CEM, in the experiment on MRC-5, in the experiment on HCT116-p53, with HCT116 and in the experiment with U2OS was above 50 µM each time. The half-inhibitory concentration (IC50) (with Jurkat; in the experiment with BJ; with K562; in the experiment with A549; in experiment [1] (setting [2])) was above 50 µM each time.

As for `O=C(NCc1ccco1)C1CN(c2cc(-c3ccccc3)n[nH]c2=O)C1` [Compound 18, N-(furan-2-ylmethyl)-1-(3-oxo-6-phenyl-2,3-dihydropyridazin-4-yl)azetidine-3-carboxamide], the IC50 was 41.2 µM with RAMOS; 30.2 µM in the experiment with CCRF-CEM; above 50 µM with MRC-5; above 50 µM in the experiment on HCT116-p53; above 50 µM in the experiment on HCT116; above 50 µM in the experiment on U2OS. For the same compound, the IC50 in the experiment with Jurkat is 19.2 µM; with BJ, above 50 µM; in the experiment on K562 it was 30.4 µM; in the experiment on A549, above 50 µM.

Consider `O=C(NCc1ccco1)C1CN(c2cc(-c3cccc(F)c3)n[nH]c2=O)C1` [Compound 19, 1-(6-(3-fluorophenyl)-3-oxo-2,3-dihydropyridazin-4-yl)-N-(furan-2-ylmethyl)azetidine-3-carboxamide], for which the IC50 was 16.3 µM with RAMOS; above 50 µM in the experiment with CCRF-CEM; above 50 µM in the experiment on MRC-5; above 50 µM in the experiment with HCT116-p53; above 50 µM with HCT116; above 50 µM in the experiment with U2OS. Moreover, the IC50 with Jurkat is 25.1 µM; with BJ it was above 50 µM; in the experiment with K562, above 50 µM; with A549, above 50 µM.

Turning to `COc1ccc(-c2cc(N3CC(C(=O)NCc4ccco4)C3)c(=O)[nH]n2)cc1` [Compound 20, N-(furan-2-ylmethyl)-1-(6-(4-methoxyphenyl)-3-oxo-2,3-dihydropyridazin-4-yl)azetidine-3-carboxamide], the half-maximal inhibitory concentration (IC50) is 19.7 µM with RAMOS; above 50 µM with CCRF-CEM; above 50 µM in the experiment on MRC-5; above 50 µM in the experiment on HCT116-p53; above 50 µM with HCT116; above 50 µM with U2OS. Besides, the half-inhibitory concentration (IC50) is 24.3 µM with Jurkat, above 50 µM with BJ, 38.7 µM in the experiment on K562 and above 50 µM with A549.

As for `O=C(NCc1ccco1)C1CN(c2cc(-c3ccc(Cl)cc3)n[nH]c2=O)C1` [Compound 21, 1-(6-(4-chlorophenyl)-3-oxo-2,3-dihydropyridazin-4-yl)-N-(furan-2-ylmethyl)azetidine-3-carboxamide], the IC50 in the experiment with RAMOS is 37.5 µM; in the experiment on CCRF-CEM it was above 50 µM; in the experiment with MRC-5 it was above 50 µM; in the experiment with HCT116-p53 it was above 50 µM; with HCT116 it was above 50 µM; in the experiment on U2OS, above 50 µM. Besides, the IC50 in the experiment with Jurkat was 30.5 µM; with BJ it was above 50 µM; in the experiment on K562 it was above 50 µM; in the experiment with A549 it was above 50 µM.

As for `COC(=O)c1cncc(-c2cc(N3CC(C(=O)NCc4ccco4)C3)c(=O)[nH]n2)c1` [Compound 23, methyl 5-(5-(3-((furan-2-ylmethyl)carbamoyl)azetidin-1-yl)-6-oxo-1,6-dihydropyridazin-3-yl)nicotinate], the IC50 is 5.53 µM in the experiment on RAMOS; 5.12 µM in the experiment with CCRF-CEM; above 50 µM with MRC-5; 12.7 µM in the experiment on HCT116-p53; 8.83 µM in the experiment on HCT116; 16.9 µM in the experiment on U2OS. Further, the concentration for half-maximal inhibition (IC50) is 5.15 µM in the experiment on Jurkat, above 50 µM in the experiment on BJ, 7.4 µM in the experiment on K562 and 42.1 µM in the experiment on A549.

For the compound `O=C(C1CN(c2cc(-c3ccncc3)n[nH]c2=O)C1)N1CCN(c2ccccc2)CC1` [Compound 28, 4-(3-(4-phenylpiperazine-1-carbonyl)azetidin-1-yl)-6-(pyridin-4-yl)pyridazin-3(2H)-one], the 50% inhibitory concentration (IC50) in the experiment on RAMOS, with CCRF-CEM, in the experiment on MRC-5, in the experiment with HCT116-p53, in the experiment on HCT116 and in the experiment on U2OS was above 50 µM throughout. Besides, the IC50 in the experiment with Jurkat, in the experiment with BJ, with K562 and in the experiment on A549 was above 50 µM throughout.

On to `O=C(C1CN(c2cc(-c3ccccc3)n[nH]c2=O)C1)N1CCN(c2ccccc2)CC1` [Compound 29, 6-phenyl-4-(3-(4-phenylpiperazine-1-carbonyl)azetidin-1-yl)pyridazin-3(2H)-one], for which the IC50 with RAMOS, in the experiment with CCRF-CEM, with MRC-5, with HCT116-p53, in the experiment with HCT116 and in the experiment with U2OS was above 50 µM throughout. Moreover, the IC50 in the experiment with Jurkat, in the experiment on BJ, in the experiment on K562 and with A549 was above 50 µM each time.

As to `O=C(c1ccncc1)C1CN(c2cc(-c3ccncc3)n[nH]c2=O)C1` [Compound 46, 4-(3-isonicotinoylazetidin-1-yl)-6-(pyridin-4-yl)pyridazin-3(2H)-one], the IC50 was above 50 µM in the experiment with RAMOS; 29 µM in the experiment with CCRF-CEM; above 50 µM in the experiment with MRC-5; above 50 µM in the experiment on HCT116-p53; above 50 µM in the experiment on HCT116; above 50 µM with U2OS. In addition, the IC50 was 35.9 µM in the experiment with Jurkat, above 50 µM in the experiment on BJ, above 50 µM in the experiment with K562 and above 50 µM with A549.
